# Assay results: ChEMBL document CHEMBL4715779, “In vivo effective dibenzo[b,d]furan-1-yl-thiazoles as novel PDE-4 inhibitors” (Bioorg Med Chem, 2016)
# Columns and labels:
# [1] = target: T1, 3',5'-cyclic-AMP phosphodiesterase 4B (Homo sapiens, UniProt Q07343); assay: Inhibition of human PDE4B using [3H]cAMP as substrate at 100 nM incubated for 5 mins followed by substrate addition and measured after 10 mins by scintillation proximity assay relative to control; details: time 15.0 min
# Outline: (§1)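 Purified human PDE-4B2 in 50 mM Tris pH 7.4, 8.3 mM Mg2+, 1% DMSO final, enzyme converting 10–20% of substrate; 5 min pre-incubation at 37 °C, then 0.5 µM cAMP with ~50,000 cpm [3H]-cAMP for 10 min; stopped with yttrium silicate SPA beads containing 18 mM ZnSO4, read after >30 min settling. Background = no enzyme; IC50 from 8–10-point 4-parameter fit.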
# [2] = target: T1, 3',5'-cyclic-AMP phosphodiesterase 4B; assay: Inhibition of human PDE4B using [3H]cAMP as substrate incubated for 5 mins followed by substrate addition and measured after 10 mins by scintillation proximity assay; outline: as §1
# PBMC [3] = assay: Inhibition of PDE-4 in human PBMC assessed as LPS-induced TNFalpha production at 1000 nM incubated for 15 mins followed by LPS stimulation and measured after 18 hrs by ELISA relative to control; details: time 1095.0 min
# Outline: (§2)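 PBMC isolated from healthy volunteers' blood in cell preparation tubes, suspended in RPMI; 0.5 million cells/well pre-incubated with compound 15 min at 37 °C, then stimulated with E. coli LPS (B4) 1 µg/mL for 18 h at 37 °C, 5% CO2; medium TNF-α measured by ELISA.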
# PBMC [4] = assay: Inhibition of PDE-4 in human PBMC assessed as LPS-induced TNFalpha production at 100 nM incubated for 15 mins followed by LPS stimulation and measured after 18 hrs by ELISA relative to control; details: time 1095.0 min; outline: as §2
# [5] = Inhibition of PDE-4 in human PBMC assessed as LPS-induced TNFalpha production incubated for 15 mins followed by LPS stimulation and measured after 18 hrs by ELISA relative to control; outline: as §2
# Rattus norvegicus [6] = assay: Antiinflammatory activity in Sprague-Dawley rat model of LPS-induced COPD and asthma assessed as reduction in neutrophil influx in BALF at 10 mg/kg, po administered 30 mins before LPS stimulation and measured after 6 hrs relative to control; assay type: functional; details: time 6.5 hrs
# Rattus norvegicus [7] = assay: Antiinflammatory activity in Sprague-Dawley rat model of LPS-induced COPD and asthma assessed as reduction in neutrophil influx in BALF at 5 mg/kg, po administered 30 mins before LPS stimulation and measured after 6 hrs relative to control; assay type: functional; details: time 6.5 hrs
# [8] = target: T1, 3',5'-cyclic-AMP phosphodiesterase 4B; assay: Inhibition of human PDE4B using [3H]CAMP as substrate at 1000 nM incubated for 5 mins followed by substrate addition and measured after 10 mins by scintillation proximity assay relative to control; details: time 15.0 min; outline: as §1
# Mus musculus [9] = assay: Antiinflammatory activity in Swiss albino mouse model of LPS-induced sepsis assessed as reduction in TNFalpha production at 10 mg/kg, po administered 30 mins before LPS stimulation and measured after 90 min by ELISA relative to control; assay type: functional; details: 2 h, time 120 min
# Outline: (§3)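 Female Swiss albino mice fasted 20 h with water, dosed orally in 0.5% Tween 80/0.25% CMC sodium; vehicle-only controls. 500 µg E. coli LPS (B4) in PBS i.p. 30 min later; retro-orbital bleed 90 min post-LPS, blood held overnight at 4 °C, serum TNF-α by mouse ELISA; % inhibition.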
# Mus musculus [10] = assay: Antiinflammatory activity in Swiss albino mouse model of LPS-induced sepsis assessed as reduction in TNFalpha production at 1 mg/kg, po administered 30 mins before LPS stimulation and measured after 90 min by ELISA relative to control; assay type: functional; details: 2 h, time 120 min; outline: as §3
# Mus musculus [11] = assay: Antiinflammatory activity in Swiss albino mouse model of LPS-induced sepsis assessed as reduction in TNFalpha production at 3 mg/kg, po administered 30 mins before LPS stimulation and measured after 90 min by ELISA relative to control; assay type: functional; details: 2 h, time 120 min; outline: as §3
# Rattus norvegicus [12] = assay: Antiinflammatory activity in Sprague-Dawley rat model of LPS-induced COPD and asthma assessed as reduction in total cell count in BALF at 10 mg/kg, po administered 30 mins before LPS stimulation and measured after 6 hrs relative to control; assay type: functional; details: time 6.5 hrs
# T1 sequence (Q07343 whole entry): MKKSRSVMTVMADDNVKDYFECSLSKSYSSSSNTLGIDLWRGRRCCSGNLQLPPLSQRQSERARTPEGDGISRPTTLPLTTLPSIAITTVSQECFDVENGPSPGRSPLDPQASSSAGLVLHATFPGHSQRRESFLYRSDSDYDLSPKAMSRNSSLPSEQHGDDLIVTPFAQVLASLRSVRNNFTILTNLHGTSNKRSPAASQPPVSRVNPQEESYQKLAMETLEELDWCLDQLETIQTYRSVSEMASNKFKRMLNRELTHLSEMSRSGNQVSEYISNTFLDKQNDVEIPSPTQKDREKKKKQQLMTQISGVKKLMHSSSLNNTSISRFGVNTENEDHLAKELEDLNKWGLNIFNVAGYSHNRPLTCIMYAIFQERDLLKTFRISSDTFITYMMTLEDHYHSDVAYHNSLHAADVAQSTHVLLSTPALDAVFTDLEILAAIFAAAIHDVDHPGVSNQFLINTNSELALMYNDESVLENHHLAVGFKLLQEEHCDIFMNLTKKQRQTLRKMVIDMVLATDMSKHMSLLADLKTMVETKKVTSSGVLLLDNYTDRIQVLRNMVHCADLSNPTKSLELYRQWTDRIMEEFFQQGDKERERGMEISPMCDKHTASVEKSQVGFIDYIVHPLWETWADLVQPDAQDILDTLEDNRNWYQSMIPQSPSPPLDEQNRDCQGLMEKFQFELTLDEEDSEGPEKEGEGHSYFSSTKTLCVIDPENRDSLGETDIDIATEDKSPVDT
Compound,inhibition [1] [%],inhibition (PBMC [3]) [%],inhibition (PBMC [4]) [%],inhibition [8] [%],further results
CC(=O)Nc1ccc2oc3c(OC(F)F)ccc(-c4nc(C(=O)NC5CCC(O)CC5)cs4)c3c2c1 (configuration not stated),69,91.9,83.4,,IC50 [2]: 40.4 nM; IC50 [5]: 39.6 nM; inhibition in vivo at 10 mg/kg (Rattus norvegicus [6]): 51.2%; inhibition in vivo at 5 mg/kg (Rattus norvegicus [7]): 35.7%
COc1ccc(-c2nc(CCC(=O)Nc3c(Cl)cncc3Cl)cs2)c2c1oc1ccccc12,8.9,,,38.5,
COc1ccc(-c2nc(C(=O)NN3CCOCC3)cs2)c2c1oc1ccccc12,39.6,22,,,
CCOC(=O)c1cccc(-c2csc(-c3ccc(OC)c4oc5ccccc5c34)n2)n1,5.8,,,15.6,
CC(=O)Nc1ccc2oc3c(OC(F)F)ccc(-c4nc(C(=O)O)cs4)c3c2c1,56.5,,15.5,,
COc1ccc(-c2nc(-c3cccc(C(=O)O)n3)cs2)c2c1oc1ccccc12,18.2,,,26.4,
COc1ccc(-c2nc(C(=O)Nc3c(Cl)cncc3Cl)c(C)s2)c2c1oc1ccccc12,11.1,9.9,0.9,,
COc1ccc(-c2nc(C(=O)NC3CCC(O)CC3)cs2)c2c1oc1ccccc12 (configuration not stated),71.8,,63.2,,IC50 [2]: 49.5 nM; IC50 [5]: 37.7 nM; inhibition in vivo at 10 mg/kg (Mus musculus [9]): 46.7%
COc1ccc(-c2nc(C(=O)Nc3ccccc3)cs2)c2c1oc1ccccc12,2.4,,,7.4,
Cc1sc(-c2ccc(OC(F)F)c3oc4ccc(NS(C)(=O)=O)cc4c23)nc1C(=O)NC1CCC(O)CC1 (configuration not stated),67.6,92.8,61.8,,IC50 [2]: 24.7 nM; IC50 [5]: 54.4 nM; inhibition in vivo at 10 mg/kg (Rattus norvegicus [6]): 19.3%
CONC(=O)c1nc(-c2ccc(OC(F)F)c3oc4ccc(NS(C)(=O)=O)cc4c23)sc1C,81.2,,35.4,,
CONC(=O)c1csc(-c2ccc(OC(F)F)c3oc4ccccc4c23)n1,35.7,,8.5,,inhibition in vivo at 10 mg/kg (Mus musculus [9]): 40.7%
CCOC(=O)c1csc(-c2ccc(OC)c3oc4ccccc4c23)n1,17.6,,,24.4,
CCOc1cc([C@@H](CS(C)(=O)=O)N2C(=O)c3cccc(NC(C)=O)c3C2=O)ccc1OC,,,,,IC50 [5]: 77 nM
CS(=O)(=O)Nc1ccc2oc3c(OC(F)F)ccc(C(=O)Nc4c(Cl)cncc4Cl)c3c2c1 [OGLEMILAST],,,,,inhibition in vivo at 10 mg/kg (Mus musculus [9]): 72.5%; inhibition in vivo at 1 mg/kg (Mus musculus [10]): 53.9%
COc1ccc(-c2nc(C(=O)N3CCN(c4ccccn4)CC3)cs2)c2c1oc1ccccc12,21.9,,,52.9,
Cc1sc(-c2ccc(OC(F)F)c3oc4ccc(NS(C)(=O)=O)cc4c23)nc1C(=O)O,62.6,,,,
O=C(c1csc(-c2ccc(OC(F)F)c3oc4ccc(C(F)(F)F)cc4c23)n1)N1CCC(O)CC1,27.4,,14,,

Compound,inhibition [1] [%],inhibition (PBMC [3]) [%],inhibition (PBMC [4]) [%],inhibition [8] [%],further results
COc1ccc(-c2nc(CC(=O)Nc3c(Cl)cncc3Cl)cs2)c2c1oc1ccccc12,32.7,,,87.8,
O=C(Nc1c(Cl)cncc1Cl)c1ccc(OC(F)F)c(OCC2CC2)c1 [ROFLUMILAST],,,,,IC50 [5]: 4.3 nM; inhibition in vivo at 10 mg/kg (Rattus norvegicus [6]): 73.2%; inhibition in vivo at 3 mg/kg (Mus musculus [11]): 59.2%; inhibition in vivo at 10 mg/kg (Rattus norvegicus [12]): 73.2%
CS(=O)(=O)Nc1ccc2oc3c(OC(F)F)ccc(-c4nc(C(=O)NC5CCC(O)CC5)cs4)c3c2c1 (configuration not stated),67,97.8,78.6,,IC50 [2]: 31.4 nM; IC50 [5]: 18.4 nM
COc1ccc(-c2nc(C(=O)NC3CCC(O)CC3)c(C)s2)c2c1oc1ccccc12 (configuration not stated),62.6,103,82.7,,IC50 [2]: 43.8 nM; IC50 [5]: 27.7 nM
O=C(O)c1csc(-c2ccc(OC(F)F)c3oc4ccc(C(F)(F)F)cc4c23)n1,59.3,,4.2,,
O=C(NC1CCC(O)CC1)c1csc(-c2ccc(OC(F)F)c3oc4ccc(C(F)(F)F)cc4c23)n1 (configuration not stated),51.5,,17.2,,
O=C(Nc1c(Cl)cncc1Cl)c1csc(-c2ccc(OC(F)F)c3oc4ccccc4c23)n1,42.3,28.3,14.5,88.6,IC50 [2]: 127 nM; IC50 [5]: 2210 nM
COc1ccc(-c2nc(C(=O)Nc3c(Cl)cncc3Cl)cs2)c2c1oc1ccccc12,70.3,34.2,,92,IC50 [2]: 48.4 nM; IC50 [5]: 1750 nM; inhibition in vivo at 10 mg/kg (Mus musculus [9]): 37.8%
COc1ccc(-c2nc(C(=O)O)cs2)c2c1oc1ccccc12,36,,,80.4,
COc1ccc(-c2nc(C(=O)Nc3ccc(Cl)cc3)cs2)c2c1oc1ccccc12,1.2,15.8,2.98,5.2,
CCNC(=O)c1nc(-c2ccc(OC)c3oc4ccccc4c23)sc1C,24.6,23.8,9.9,,
COc1ccc(-c2csc(-c3ccc(OC)c4oc5ccccc5c34)n2)cc1,19.4,,,41.5,
COc1ccc(-c2nc(C(=O)N3CCN(c4ncccn4)CC3)cs2)c2c1oc1ccccc12,25.8,,,59.3,
O=C(NCC(F)(F)F)c1csc(-c2ccc(OC(F)F)c3oc4ccccc4c23)n1,,31.9,26.7,,
COc1ccc(-c2nc(C(=O)NC3CCCC3)c(C)s2)c2c1oc1ccccc12,1.6,39.1,21.9,,
CS(=O)(=O)Nc1ccc2oc3c(OC(F)F)ccc(-c4nc(C(=O)Nc5c(Cl)cncc5Cl)cs4)c3c2c1,43.4,,25.1,,
COc1ccc(-c2nc(C(N)=O)cs2)c2c1oc1ccccc12,15.4,69.8,35.5,43.8,IC50 [5]: 386 nM
COc1ccc(-c2nc(-c3ccc(C#N)cc3)cs2)c2c1oc1ccccc12,5.2,,,15.8,
